Measurements pooled from the literature.
Each line is one published result; the experiments were not run side by side.
SLC22A6: Solute carrier family 22 member 6 (SLC22A6, Homo sapiens, UniProt Q4U2R8)
PRMT3: Protein arginine N-methyltransferase 3 (PRMT3, Homo sapiens, UniProt O60678)
PTPN1: Tyrosine-protein phosphatase non-receptor type 1 (PTPN1, Homo sapiens, UniProt P18031)
PDE7A: High affinity 3',5'-cyclic-AMP phosphodiesterase 7A (PDE7A, Homo sapiens, UniProt Q13946)
TDP1: Tyrosyl-DNA phosphodiesterase 1 (TDP1, Homo sapiens, UniProt Q9NUW8)
NTRK1: High affinity nerve growth factor receptor (NTRK1, Homo sapiens, UniProt P04629)
LDHA: L-lactate dehydrogenase A chain (LDHA, Homo sapiens, UniProt P00338)
Rhomboid protease AarA: Rhomboid protease AarA (Providencia stuartii, UniProt P46116)
MAOA: Amine oxidase [flavin-containing] A (MAOA, Homo sapiens, UniProt P21397)

O=C(O)CCc1nc(-c2ccccc2)c(-c2ccccc2)o1 — IC50 (SLC22A6; transporter uptake, inhibitor): 0.891 µM
CCNC(=O)NCCSC[C@H]1O[C@@H](n2cnc3c(N)ncnc32)[C@H](O)[C@@H]1O — IC50 (PRMT3; enzyme activity, inhibitor, fluorescence): > 100 µM
CC1=C[C@@]2(C[C@H](C)[C@H]3CC=C(CO)C(=O)[C@@H]3O2)OC1=O — IC50 (PTPN1; enzyme activity, inhibitor): 41.1 µM
CC(C)(C)n1nc(-c2cnc3cc(OC4CC4)ccc3c2)c(C(N)=O)c1N — IC50 (Receptor-interacting serine/threonine-protein kinase 2 (RIPK2, Homo sapiens, UniProt O43353); cell-free assay): 1.71 µM
N[C@@H](Cc1ccc(C(F)(F)P(=O)(O)O)cc1)C(=O)O — IC50 (PTPN1; enzyme activity, inhibitor, absorbance): 500 µM
COc1cc(C[C@H]2C(=O)OC[C@@H]2Cc2ccc(OC)c(OC)c2)ccc1O — IC50 (PDE7A; enzyme activity, inhibitor): > 20 µM
CN(C)CCCN1c2ccccc2Sc2ccc(Cl)cc21 — IC50 (Glutathione reductase, mitochondrial (GSR, Homo sapiens, UniProt P00390); enzyme activity, inhibitor, absorbance): > 100 µM
COc1cc(/C=C2\SC(=O)NC2=O)cc(F)c1OCCNc1nc2c(cnn2C2CCCC2)c(=O)[nH]1 — IC50 (PDE7A; enzyme activity, inhibitor): 0.279 µM
CCOc1ccc2c(-c3cc(C)nc(Nc4cc(OC)cc(C(F)(F)F)c4)n3)cnn2n1 — IC50 (Homeodomain-interacting protein kinase 4 (HIPK4, Homo sapiens, UniProt Q8NE63); enzyme activity, inhibitor): > 10 µM
COc1cc2c(OC)nc3c4cc5c(cc4cc(OCCCN4CCC(N6CCCCC6)CC4)c3c2cc1OC)OCO5 — IC50 (TDP1; enzyme activity, inhibitor, fluorescence): 6.4 µM
COc1cccc(OC)c1OCCNCC1COc2ccccc2O1 (centres unmarked) — IC50 (Alpha-1A adrenergic receptor (ADRA1A, Homo sapiens, UniProt P35348); ligand displacement, radioligand): 0.00036 µM
Cc1ccc(NC(=O)c2ccc(C)c(C(F)(F)F)c2)cc1C#Cc1nn(C2CCC(O)CC2)c2ncnc(N)c12 (centres unmarked) — IC50 (NTRK1; enzyme activity, inhibitor, radiometric): > 10 µM
Nc1ncnc2c1ncn2[C@@H]1O[C@H](CSCCCNC(=O)NCc2ccccc2)[C@@H](O)[C@H]1O — IC50 (PRMT3; enzyme activity, inhibitor, fluorescence): 70 µM
O=C(O)CSc1nnc(Br)n1-c1ccc(C2CC2)c2ccccc12 — IC50 (Broad substrate specificity ATP-binding cassette transporter ABCG2 (ABCG2, Homo sapiens, UniProt Q9UNQ0); transporter uptake, inhibitor; Caco-2; 2 h): > 3000 µM
O=c1cc(-c2ccc(O)c(O)c2)oc2cc(O[C@@H]3O[C@H](CO)[C@@H](O)[C@H](O)[C@H]3O)cc(O)c12 — IC50 (LDHA; enzyme activity, inhibitor; pH 7.4): 139 µM
C[C@@H]1C[C@H]2O[C@@H]2/C=C\C=C\C(=O)Cc2cc(O)cc(O)c2C(=O)O1 — IC50 (Mitogen-activated protein kinase kinase kinase 7 (MAP3K7, Homo sapiens, UniProt O43318); enzyme activity, inhibitor, ATP luminescence): > 10 µM
O=c1oc(Cl)c(Cl)c2ccccc12 — IC50 (Rhomboid protease AarA; enzyme activity, inhibitor): 54 µM
O=c1oc2c(cc1O)oc(=O)c1cc(O)c(O)c(O)c12 — IC50 (LDHA; enzyme activity, inhibitor; pH 7.4): 104 µM
CSc1ccc(/C=C2/C(C)=C(CC(=O)O)c3cc(F)ccc32)cc1 — IC50 (Cone cGMP-specific 3',5'-cyclic phosphodiesterase subunit alpha' (PDE6C, Homo sapiens, UniProt P51160); enzyme activity, inhibitor): > 100 µM
O=C(c1ccc(O)cc1O)[C@H](O)[C@@H](O)c1ccc(O)cc1 — IC50 (MAOA; enzyme activity, inhibitor): 0.62 µM
NC(=O)c1cnc2[nH]ccc2c1N[C@@H]1[C@@H]2CC3C[C@H]1C[C@@](O)(C3)C2 — IC50 (SLC22A6; transporter uptake, inhibitor, radiometric; 2 min): > 100 µM
CC1(C)C(/C=C/C=C2/N(CCCc3ccccc3)c3ccc(Cl)cc3C2(C)C)=[N+](CCCc2ccccc2)c2ccc(Cl)cc21 — IC50 (PRMT3; enzyme activity, inhibitor, radiometric): 1.03 µM
Nc1ncnc2c1ncn2[C@@H]1O[C@H](CSCCNC(=O)Nc2ccc(F)cc2)[C@@H](O)[C@H]1O — IC50 (PRMT3; enzyme activity, inhibitor, fluorescence): 2 µM
COc1cc2c(OC)nc3c4cc5c(cc4cc(OCCCN(C)C)c3c2cc1OC)OCO5 — IC50 (TDP1; enzyme activity, inhibitor, fluorescence): 1.7 µM
CC1(C)C(/C=C/C=C2/N(CCCc3ccccc3)c3ccc4ccccc4c3C2(C)C)=[N+](CCCc2ccccc2)c2ccc3ccccc3c21 — IC50 (PRMT3; enzyme activity, inhibitor, radiometric): 0.72 µM
Cc1nc2ccc(NC(=O)CCNC(=O)CCCc3ccc(CC(C(=O)O)C(=O)O)cc3)cc2s1 — IC50 (LDHA; enzyme activity, inhibitor): 1.2 µM
CN1C(=O)c2c(nn(Cc3ccc(-c4cccc(F)n4)cc3)c2Nc2ccccc2)N2C1=N[C@@H]1CCC[C@@H]12 — IC50 (PDE7A; enzyme activity, inhibitor): > 0.1 µM
O=C(O)c1ccc(CN2C(=O)c3cccc(NC(=O)c4ccc(Cl)s4)c3C2=O)cc1 — IC50 (LDHA; enzyme activity, inhibitor): 0.308 µM
O=C1C[C@@H](c2cc(O)cc(O)c2)Oc2cc(O)ccc21 — IC50 (MAOA; enzyme activity, inhibitor): 13.6 µM
COc1cc(/C=C/C(=O)N2CCC(Cc3ccccc3)CC2)ccc1OC1CCCCC1 — IC50 (MAOA; enzyme activity, inhibitor, fluorescence): 63.9 µM
Nc1ncnc2c1ncn2[C@@H]1O[C@H](CSCCNC(=O)Nc2ccccc2)[C@@H](O)[C@H]1O — IC50 (PRMT3; enzyme activity, inhibitor, fluorescence): 1.9 µM
CCN(CC)CCCOc1cc2cc3c(cc2c2nc(OC)c4cc(OC)c(OC)cc4c12)OCO3 — IC50 (TDP1; enzyme activity, inhibitor, fluorescence): 5.4 µM
O=C(Cc1cccs1)N[C@@H]1C(=O)N2C(C(=O)[O-])=C(C[n+]3ccccc3)CS[C@H]12 — IC50 (Rhomboid protease AarA; enzyme activity, inhibitor, fluorescence): 18 µM
O=C(CC(=O)c1cccc(N(Cc2ccccc2)Cc2ccccc2)c1)C(=O)N1CCN(C(=O)C(=O)CC(=O)c2cccc(N(Cc3ccccc3)Cc3ccccc3)c2)CC1 — IC50 (PTPN1; enzyme activity, inhibitor, absorbance; pH 7): 2.8 µM
COc1cc(-c2cc(=O)c3c(O)c(OC)c(O[C@@H]4O[C@H](CO)[C@@H](O)[C@H](O)[C@H]4O[C@@H]4O[C@H](CO)[C@@H](O)[C@H](O)[C@H]4O)cc3o2)ccc1O — IC50 (LDHA; enzyme activity, inhibitor; pH 7.4): 260 µM
CCn1ncc2c1-c1cnc(N)c(c1)O[C@H](C)c1cc(F)ccc1-c1nn(C)nc1C2 — IC50 (NTRK1; enzyme activity, inhibitor): 0.26 µM
Cc1c(C)c2c(c(C)c1O)CCC(C)(COc1ccc(CC3SC(=O)NC3=O)cc1)O2 (centres unmarked) — IC50 (Peroxisome proliferator-activated receptor delta (PPARD, Homo sapiens, UniProt Q03181); enzyme activity, inhibitor): 46 µM
Cc1ccc(C(=O)Nc2ccc(S(=O)(=O)O)c3cc(S(=O)(=O)O)cc(S(=O)(=O)O)c23)cc1NC(=O)c1cccc(NC(=O)Nc2cccc(C(=O)Nc3cc(C(=O)Nc4ccc(S(=O)(=O)O)c5cc(S(=O)(=O)O)cc(S(=O)(=O)O)c45)ccc3C)c2)c1 — IC50 (P2X purinoceptor 4 (P2RX4, Homo sapiens, UniProt Q99571); calcium signal, antagonist): 44.2 µM
